# Measurements pooled from the literature.
# Each line is one published result; the experiments were not run side by side.
# Read-out: enzyme activity
# Action: inhibitor
# rep papain-like protease: Replicase polyprotein 1ab, papain-like protease (rep, Severe acute respiratory syndrome coronavirus 2, UniProt P0DTD1)
# rep main protease: Replicase polyprotein 1ab, main protease (rep, Severe acute respiratory syndrome coronavirus 2, UniProt P0DTD1)
SMILES,target,test,conditions,inhibition [%]
Cc1cccc2cc(/C=N\c3ccc(-c4nc5ccccc5[nH]4)cc3)c(Cl)nc12,rep papain-like protease,,10 µM,10.1
O=C(Nc1ccccc1)Nn1cnnc1,rep main protease,,20 µM,-7.8
COc1ccc2nc(Cl)c(/C=N/c3ccc(-c4nc5ccccc5[nH]4)cc3)cc2c1,rep papain-like protease,,100 µM,13.5
Cc1ccc(NC(=O)c2cc3c(=O)n4cccc(C)c4nc3n2C)cc1Cl,rep main protease,,10 µM,16
Cc1ccc2nc(Cl)c(/C=N/c3cccc([N+](=O)[O-])c3)cc2c1,rep papain-like protease,,100 µM,21.7
Cn1c(C(=O)Nc2ccc(Cl)cc2)cc2c(=O)n3ccccc3nc21,rep main protease,,1 µM,7.4
C/N=c1\nc(-c2ccccc2)n(-c2ccccc2)s1,rep main protease,,1 µM,96.3
COc1cccc2c1C(=O)C(C(C)=O)=CC2=O,rep main protease,,10 µM,96.1
O=c1cc(-c2ccccc2)oc2cc(O)c(O)c(O)c12,rep main protease,,100 µM,99.4
CC1=CC(=O)c2c(O)cccc2C1=O,rep main protease,,10 µM,7.7
NC(=O)CSc1nnc2c3ccccc3nc(-c3ccc(F)cc3)n12,rep main protease,,20 µM,20.1
CC[PH](CC)(CC)[Au][S][C@@H]1O[C@H](COC(C)=O)[C@@H](OC(C)=O)[C@H](OC(C)=O)[C@H]1OC(C)=O,rep main protease,,20 µM,100
O=c1cc(-c2ccc(O)cc2)oc2cc(O)c(O)c(O)c12,rep papain-like protease,,50 µM,65.7
O=C(Oc1cncc(Cl)c1)c1ccc2[nH]c3c(c2c1)CCCC3,rep main protease,fluorescence,"10 µM, pH 7.2",100
Cc1cc(OCc2ccccc2)c2c(c1)C(=O)C=CC2=O,rep main protease,,0.1 µM,28.1
Cc1ccc(NC2C=CS(=O)(=O)C2)cc1 (stereo not drawn),rep main protease,,20 µM,2.03
C[C@@H]1O[C@@H](OC[C@H]2O[C@@H](OCCc3ccc(O)c(O)c3)[C@H](OC(=O)/C=C/c3ccc(O)c(O)c3)[C@@H](O)[C@@H]2O)[C@H](O)[C@H](O)[C@H]1O,rep main protease,,100 µM,99.3
CCOC(=O)COc1cc(C)cc2c1C(=O)C=CC2=O,rep main protease,,1 µM,94.6
CCc1cscc1C(=O)N1Cc2ccccc2C[C@H]1CNC(=O)c1cccc2[nH]ncc12,rep main protease,,5 µM,10.8
Clc1nc2ccccc2cc1/C=N\c1ccc(-c2nc3ccccc3[nH]2)cc1,rep papain-like protease,,10 µM,3.9
O=C(/C=C/c1ccc(O)c(O)c1)O[C@@H]1C[C@](O)(C(=O)O)C[C@@H](O)[C@H]1O,rep main protease,FRET,"10 µM, 10 min",< 25
CCn1nc2n(Cc3ccc(F)cc3)c(=O)c3nn(C)cc3n2c1=O,rep main protease,,20 µM,15.5
O=C(NC[C@H](NC(=O)c1cncc2ccccc12)c1ccc2ccccc2c1)c1cnc[nH]1,rep main protease,,5 µM,18.9
CC1(C)CC(Nc2ccc(Nc3ccccc3)cc2)CC(C)(C)N1,rep main protease,,20 µM,27.8
CN(C(=O)[C@H](Cc1ccccc1)NC(=O)OCc1ccccc1)N(C#N)CCC(N)=O,rep main protease,fluorescence,"50 µM, pH 7.2",100
Cc1cc(NC(=O)c2cc3c(=O)n4cccc(C)c4nc3n2C)ccc1Br,rep main protease,,100 µM,59
O=C(O)[C@H]1O[C@@H](Oc2cc3oc(-c4ccc(O)cc4)cc(=O)c3c(O)c2O)[C@H](O)[C@@H](O)[C@@H]1O,rep papain-like protease,,50 µM,41.8
Cc1cccc(NC2CS(=O)(=O)CC2O)c1 (stereo not drawn),rep main protease,,20 µM,7.43
CCC(=O)Oc1cccc2c1C(=O)C=CC2=O,rep main protease,,1 µM,96.5
Cn1c(C(=O)Nc2ccc3c(c2)OCCO3)cc2c(=O)n3ccccc3nc21,rep main protease,,10 µM,42
N#CC(c1ccc2c(c1)OCO2)N(Cc1ccccc1)C(=O)c1sc2ccccc2c1Cl (stereo not drawn),rep main protease,,20 µM,8.09
Cc1cc(O)c2c(c1)C(=O)C=CC2=O,rep main protease,,10 µM,103
CC[C@@H](C)[C@@H](NC(=O)[C@@H](CCC(=O)O)NC(=O)[C@H](NC(=O)[C@@H](CCC(N)=O)NC(=O)[C@H]1CCCN1C(=O)[C@@H](CCC(N)=O)NC(=O)[C@@H](Cc1c[nH]c2ccccc12)NC(C)=O)C(C)C)C(=O)N[C@H](CO)C(=O)N[C@H](CCC(N)=O)C(=O)N[C@H](CO)C(=O)N1CCC[C@@H]1C(=O)N[C@H](Cc1c[nH]c2ccccc12)C(=O)N[C@H](CO)C(=O)N[C@H](Cc1c[nH]cn1)C(=O)N1CCC[C@@H]1C(=O)N[C@H](CO)C(=O)N[C@H](CCCNC(=N)N)C(N)=O,rep main protease,fluorescence,140 µM,100
O=C(Oc1cncc(Cl)c1)c1cc2c(Cl)cc(Cl)cc2[nH]1,rep main protease,fluorescence,"10 µM, pH 7.2",100
O=C(O)c1ccc(O)c(O)c1,rep main protease,FRET,"10 µM, 10 min",< 25
CN(C)C(=S)SC(=S)N(C)C,rep main protease,,20 µM,-6.7
COc1cc([C@H]2OC[C@H]3[C@@H]2CO[C@H]3c2ccc(OC)c(OC)c2)ccc1O,rep main protease,,100 µM,11.4
CN(C)C(=O)COC(=O)Cc1ccc(OC(=O)c2ccc(NC(=N)N)cc2)cc1,rep main protease,,10 µM,6
Cc1cccn2c(=O)c3cc(C(=O)Nc4ccc(N(C)C)cc4)n(C)c3nc12,rep main protease,,1 mM,64
O=C(/C=C/c1ccc(O)c(O)c1)OC1CC(OC(=O)/C=C/c2ccc(O)c(O)c2)(C(=O)O)CC(O)C1O (stereo not drawn),rep main protease,,10 µM,27.8
CC1(C)C=Cc2cc(-c3coc4cc(O)cc(O)c4c3=O)ccc2O1,rep main protease,,8 µM,11.8
COc1ccc(/C=C\C(=O)NC(=S)Nc2ccc(S(=O)(=O)NC(N)=O)cc2)cc1OC,rep main protease,,100 µg/mL,0
